In brackets after ≈: the same amount, converted by molar mass. Activity calls are given as the source filed them. No cut-off for these calls is given here.
Legend:
[1] = biological target: Cyclin-dependent kinase 1/cyclin B1 (Homo sapiens, UniProt P06493); assay: Binding affinity to human CDK1/cyclinB1; type: protein-complex assay
CDK9/cyclin T1 = CDK9/cyclin T1 (Homo sapiens, UniProt P50750); assay: Binding affinity to human CDK9/cyclinT1; type: protein-complex assay
[2] = biological target: Cyclin-dependent kinase 7/ cyclin H (Homo sapiens) (UniProt P51946+P50613); assay: Inhibition of human CDK7/cyclinH assessed as enzyme activity at 10 uM; type: protein-complex assay
[3] = biological target: Epidermal growth factor receptor (Homo sapiens) (UniProt P00533); assay: Inhibition of human EGFR assessed as enzyme activity at 10 uM
[4] = biological target: Glycogen synthase kinase-3 beta (Homo sapiens) (UniProt P49841); assay: Inhibition of human GSK3beta assessed as enzyme activity at 10 uM
[5] = biological target: Serine/threonine-protein kinase PLK3 (Homo sapiens) (UniProt Q9H4B4); assay: Inhibition of human Plk3 assessed as enzyme activity at 10 uM
[6] = biological target: Protein kinase C alpha type (Homo sapiens) (UniProt P17252); assay: Inhibition of human PKCalpha assessed as enzyme activity at 10 uM
[7] = biological target: Insulin-like growth factor 1 receptor (Homo sapiens) (UniProt P08069); assay: Inhibition of human IGF-1R assessed as enzyme activity at 10 uM
A549 [8] = assay: Cell cycle arrest in human A549 cells assessed as accumulation of cells at G0/G1 phase at IC50 concentration after 24 hrs by flow cytometry (reference value: 49%); type: functional
NCI-H1299 [9] = assay: Cell cycle arrest in human NCI-H1299 cells assessed as accumulation of cells at S phase at IC50 concentration after 24 hrs by flow cytometry (reference value: 21%); type: functional
NCI-H358 [10] = assay: Cell cycle arrest in human NCI-H358 cells assessed as accumulation of cells at G0/G1 phase at IC50 concentration after 12 hrs by flow cytometry in presence of nocodazole for 18 hrs (reference value: 40%); type: functional
[11] = Cell cycle arrest in mouse BNL-CL2 cells assessed as accumulation of cells at G2/M phase at IC50 concentration after 48 hrs by flow cytometry (reference value: 23%); type: functional
In short: (§1)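 Normal (BNL CL2) and SV40 large T-antigen transformed (BNL SV A.8) mouse embryonic hepatic cells were treated at IC50 or IC70 concentration for 48 h. Analysis was by FACS, with apoptosis taken as % cells in the sub-G1 peak. Untreated cells served as control.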

[12] = Cell cycle arrest in mouse BNL-SVA.8 cells assessed as accumulation of cells at S phase at IC50 concentration after 48 hrs by flow cytometry (reference value: 23%); type: functional; in short: as §1
[13] = Cell cycle arrest in mouse BNL-SVA.8 cells assessed as accumulation of cells at G2/M phase at IC50 concentration after 48 hrs by flow cytometry (reference value: 13%); type: functional; in short: as §1
[14] = Cell cycle arrest in mouse BNL-SVA.8 cells assessed as accumulation of cells at subG1 phase at IC50 concentration after 48 hrs by flow cytometry (reference value: 0%); type: functional; in short: as §1
MiaPaCa [15] = assay: Effect on p27 level in p53His273 mutant, pRb+ human MiaPaCa cells at IC50 concentration after 48 hrs by Western blot analysis; type: functional
MiaPaCa [16] = assay: Induction in cyclin B1 level in p53His273 mutant, pRb+ human MiaPaCa cells at IC50 concentration after 48 hrs by Western blot analysis; type: functional
MiaPaCa [17] = assay: Induction in Cdk1 level in p53His273 mutant, pRb+ human MiaPaCa cells at IC50 concentration after 48 hrs by Western blot analysis; type: functional
Tubulin (Homo sapiens) [18] = biological target: T1, Tubulin (Homo sapiens) (UniProt P68371+Q9H4B7+P0DPH7+P68366+Q13509+Q71U36+P04350+Q3ZCM7+P07437+P68363+Q9BQE3+Q6PEY2+Q13885+Q9BVA1+Q9BUF5); assay: Inhibition of tubulin (unknown origin) polymerization assessed as decrease in Vmax measured by spectrophotometry; type: protein-complex assay
In short: (§2)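 Purified tubulin polymerisation followed as absorbance increase over about 4000 s. Vmax (mOD/min) is taken as the read-out, with final polymer mass also noted. Compound is tested at 2.5, 5, 10 and 25 µM alongside untreated control, paclitaxel 10 µM (enhancer) and nocodazole 10 µM (inhibitor). Curves are the average of three independent experiments.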

Tubulin (Homo sapiens) [19] = biological target: T1, Tubulin (Homo sapiens); assay: Inhibition of tubulin (unknown origin) polymerization assessed as decrease in Vmax measured at 2.5 uM by spectrophotometry; type: protein-complex assay; in short: as §2
Tubulin (Homo sapiens) [20] = biological target: T1, Tubulin (Homo sapiens); assay: Inhibition of tubulin (unknown origin) polymerization assessed as decrease in Vmax measured at 5 uM by spectrophotometry; type: protein-complex assay; in short: as §2
Tubulin (Homo sapiens) [21] = biological target: T1, Tubulin (Homo sapiens); assay: Inhibition of tubulin (unknown origin) polymerization assessed as decrease in Vmax measured at 25 uM by spectrophotometry; type: protein-complex assay; in short: as §2
[22] = Solubility in phosphate buffered saline; type: physicochemical
CYP3A4 = CYP3A4 (Homo sapiens, UniProt P08684); assay: Inhibition of human recombinant CYP3A4 at 10 uM; type: ADME
[23] = AUC (0 to t) in BALB/c mouse at 10 mg/kg, po; type: ADME, organism-based; set-up: dose 10 mg/kg, route oral; settings: plasma
In short: (§3)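 BALB/c mice given a single dose of 1.0 mg/kg IV or 10 mg/kg orally; plasma concentration followed over time and pharmacokinetic parameters derived from the time-concentration profile.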

[24] = Cmax in BALB/c mouse at 10 mg/kg, po; type: ADME, organism-based; set-up: dose 10 mg/kg, route oral; settings: in vivo; in short: as §3
[25] = Maximum tolerated dose in ip dosed Swiss mouse assessed as body weight change treated for 5 days; type: ADME, organism-based; settings: in vivo
In short: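 Swiss albino mice, 6 per group, are dosed intraperitoneally once daily for five days (Q1D x 5) at several doses. The formulation contains Tween 20. Body weight is tracked over a two-week study, and MTD is set as the dose giving >10% weight loss; a drop of >20% is rated highly significant.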

[26] = Cell cycle arrest in human WI38 cells assessed as accumulation of cells at G2/M phase by flow cytometry; type: functional, cell-based; settings: WI-38
A549 [27] = assay: Increase in p27 level in p53+, pRb+ human A549 cells at IC50 concentration after 24 hrs by Western blot analysis
LS174T = assay: Increase in p27 level in p53+, pRb+ human LS 174T cells at IC50 concentration after 24 hrs by Western blot analysis
NCI-H1299 [28] = assay: Induction of apoptosis in p53 null, pRb+ human NCI-H1299 cells assessed as fragmented nuclei/distrupted cell membrane at 1 to 10 uM by DAPI staining-based flow cytometry; settings: TDE = time-dependent effect
NCI-H358 [29] = assay: Induction of apoptosis in p53 null, […] human NCI-H358 cells assessed as fragmented nuclei/distrupted cell membrane after 24 hrs by DAPI staining-based flow cytometry
NCI-H358 [30] = assay: Induction of apoptosis in p53 null, […] human NCI-H358 cells assessed as fragmented nuclei/distrupted cell membrane at 1 to 10 uM by DAPI staining-based flow cytometry; settings: TDE = time-dependent effect

Chain of Epidermal growth factor receptor (Homo sapiens) (P00533 whole entry): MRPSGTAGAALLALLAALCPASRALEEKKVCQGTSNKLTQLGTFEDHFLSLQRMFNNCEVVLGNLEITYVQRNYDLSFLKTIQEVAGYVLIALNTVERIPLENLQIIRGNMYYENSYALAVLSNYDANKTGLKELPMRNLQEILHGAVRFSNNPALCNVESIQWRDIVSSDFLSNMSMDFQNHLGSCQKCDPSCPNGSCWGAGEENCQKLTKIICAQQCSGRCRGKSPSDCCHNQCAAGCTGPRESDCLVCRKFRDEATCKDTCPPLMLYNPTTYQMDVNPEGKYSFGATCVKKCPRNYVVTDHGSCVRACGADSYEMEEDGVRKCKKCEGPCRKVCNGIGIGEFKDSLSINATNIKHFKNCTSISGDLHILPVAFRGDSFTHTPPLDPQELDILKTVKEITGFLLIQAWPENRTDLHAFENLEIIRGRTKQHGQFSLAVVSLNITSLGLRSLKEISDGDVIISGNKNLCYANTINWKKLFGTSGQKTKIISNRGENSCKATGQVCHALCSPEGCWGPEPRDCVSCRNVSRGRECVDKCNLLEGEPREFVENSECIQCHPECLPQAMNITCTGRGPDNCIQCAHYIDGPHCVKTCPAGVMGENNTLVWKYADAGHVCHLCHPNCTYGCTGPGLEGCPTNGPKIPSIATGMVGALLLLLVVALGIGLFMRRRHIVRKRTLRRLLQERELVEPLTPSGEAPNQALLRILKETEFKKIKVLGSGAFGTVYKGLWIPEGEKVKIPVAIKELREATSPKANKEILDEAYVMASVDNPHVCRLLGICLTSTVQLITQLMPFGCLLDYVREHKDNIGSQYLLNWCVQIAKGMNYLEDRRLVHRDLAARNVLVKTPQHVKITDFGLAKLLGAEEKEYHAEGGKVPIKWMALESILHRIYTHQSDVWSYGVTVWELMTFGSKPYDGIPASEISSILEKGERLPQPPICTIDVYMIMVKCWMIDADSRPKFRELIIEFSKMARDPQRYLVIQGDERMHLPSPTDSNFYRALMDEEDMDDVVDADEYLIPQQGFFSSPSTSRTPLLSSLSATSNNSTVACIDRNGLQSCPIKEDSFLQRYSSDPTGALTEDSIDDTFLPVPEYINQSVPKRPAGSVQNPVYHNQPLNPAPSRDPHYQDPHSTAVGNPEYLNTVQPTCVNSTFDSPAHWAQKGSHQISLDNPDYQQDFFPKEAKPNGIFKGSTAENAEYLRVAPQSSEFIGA
Chain of CDK9/cyclin T1 (O60563 whole entry): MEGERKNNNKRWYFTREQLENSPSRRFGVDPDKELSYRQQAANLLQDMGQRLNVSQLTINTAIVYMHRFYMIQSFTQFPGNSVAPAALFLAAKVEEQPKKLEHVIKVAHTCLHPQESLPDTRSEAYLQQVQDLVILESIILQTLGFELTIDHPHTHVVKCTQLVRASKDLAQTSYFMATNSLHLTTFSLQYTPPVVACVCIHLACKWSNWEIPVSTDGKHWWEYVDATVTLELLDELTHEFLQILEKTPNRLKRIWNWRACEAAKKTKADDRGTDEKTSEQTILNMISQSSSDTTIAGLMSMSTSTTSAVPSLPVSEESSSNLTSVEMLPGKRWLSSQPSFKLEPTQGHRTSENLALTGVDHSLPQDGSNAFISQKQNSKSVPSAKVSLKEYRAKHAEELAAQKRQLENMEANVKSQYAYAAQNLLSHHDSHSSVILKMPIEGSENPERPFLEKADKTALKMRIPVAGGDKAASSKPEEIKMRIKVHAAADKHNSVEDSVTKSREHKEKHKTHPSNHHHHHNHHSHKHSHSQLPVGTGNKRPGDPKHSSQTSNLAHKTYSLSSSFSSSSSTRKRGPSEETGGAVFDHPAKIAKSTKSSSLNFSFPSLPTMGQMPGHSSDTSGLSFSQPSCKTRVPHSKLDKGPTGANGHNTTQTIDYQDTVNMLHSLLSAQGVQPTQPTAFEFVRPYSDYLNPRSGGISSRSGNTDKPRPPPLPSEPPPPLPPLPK
Chain of CDK9/cyclin T1 (P50750 whole entry): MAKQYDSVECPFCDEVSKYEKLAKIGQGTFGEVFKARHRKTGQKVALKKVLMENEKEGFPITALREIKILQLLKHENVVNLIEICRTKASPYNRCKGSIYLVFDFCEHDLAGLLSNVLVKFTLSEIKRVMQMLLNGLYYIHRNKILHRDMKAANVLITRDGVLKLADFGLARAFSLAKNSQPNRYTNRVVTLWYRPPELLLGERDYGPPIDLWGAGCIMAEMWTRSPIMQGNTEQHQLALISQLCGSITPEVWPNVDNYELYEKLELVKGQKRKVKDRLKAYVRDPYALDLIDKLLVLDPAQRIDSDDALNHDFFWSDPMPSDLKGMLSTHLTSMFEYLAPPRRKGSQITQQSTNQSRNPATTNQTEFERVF
Chain of Insulin-like growth factor 1 receptor (Homo sapiens) (P08069 31-736 limits assumed): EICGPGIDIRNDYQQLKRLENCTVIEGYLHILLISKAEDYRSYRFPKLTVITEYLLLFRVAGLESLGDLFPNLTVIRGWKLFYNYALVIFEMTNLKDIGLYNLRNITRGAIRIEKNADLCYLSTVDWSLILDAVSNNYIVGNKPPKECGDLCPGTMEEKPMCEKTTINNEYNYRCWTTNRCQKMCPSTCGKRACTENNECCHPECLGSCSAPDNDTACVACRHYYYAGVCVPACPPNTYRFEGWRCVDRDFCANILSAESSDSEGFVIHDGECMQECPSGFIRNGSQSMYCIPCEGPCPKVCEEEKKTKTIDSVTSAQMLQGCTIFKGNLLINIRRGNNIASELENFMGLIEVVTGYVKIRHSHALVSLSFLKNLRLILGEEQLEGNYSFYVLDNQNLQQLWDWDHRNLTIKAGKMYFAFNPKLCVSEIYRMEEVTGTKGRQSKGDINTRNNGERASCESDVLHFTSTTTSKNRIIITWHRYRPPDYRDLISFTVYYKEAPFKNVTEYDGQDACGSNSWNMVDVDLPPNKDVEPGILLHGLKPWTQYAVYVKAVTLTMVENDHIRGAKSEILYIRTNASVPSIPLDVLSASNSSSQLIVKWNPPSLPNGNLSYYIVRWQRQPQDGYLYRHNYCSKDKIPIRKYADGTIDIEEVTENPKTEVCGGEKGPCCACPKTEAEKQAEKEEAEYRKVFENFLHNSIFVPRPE
Chain of Insulin-like growth factor 1 receptor (Homo sapiens) (P08069 741-1367 limits assumed): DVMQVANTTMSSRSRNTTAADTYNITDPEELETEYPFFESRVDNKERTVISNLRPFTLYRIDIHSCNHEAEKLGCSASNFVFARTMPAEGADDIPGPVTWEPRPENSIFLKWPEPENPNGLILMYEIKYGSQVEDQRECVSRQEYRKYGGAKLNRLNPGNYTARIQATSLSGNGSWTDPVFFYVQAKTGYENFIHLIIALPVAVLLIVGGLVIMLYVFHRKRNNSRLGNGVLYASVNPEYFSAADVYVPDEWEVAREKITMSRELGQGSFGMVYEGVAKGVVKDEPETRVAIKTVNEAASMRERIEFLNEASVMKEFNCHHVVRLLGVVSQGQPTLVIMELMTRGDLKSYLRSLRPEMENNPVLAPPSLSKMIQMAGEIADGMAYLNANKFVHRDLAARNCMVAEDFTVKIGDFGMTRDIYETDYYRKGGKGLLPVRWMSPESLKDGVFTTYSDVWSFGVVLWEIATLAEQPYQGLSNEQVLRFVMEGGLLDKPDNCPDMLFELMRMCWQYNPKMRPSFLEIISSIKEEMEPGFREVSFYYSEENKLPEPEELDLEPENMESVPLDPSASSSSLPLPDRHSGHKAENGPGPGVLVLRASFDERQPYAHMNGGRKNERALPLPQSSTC
Chain of Cyclin-dependent kinase 1/cyclin B1 (P06493 whole entry): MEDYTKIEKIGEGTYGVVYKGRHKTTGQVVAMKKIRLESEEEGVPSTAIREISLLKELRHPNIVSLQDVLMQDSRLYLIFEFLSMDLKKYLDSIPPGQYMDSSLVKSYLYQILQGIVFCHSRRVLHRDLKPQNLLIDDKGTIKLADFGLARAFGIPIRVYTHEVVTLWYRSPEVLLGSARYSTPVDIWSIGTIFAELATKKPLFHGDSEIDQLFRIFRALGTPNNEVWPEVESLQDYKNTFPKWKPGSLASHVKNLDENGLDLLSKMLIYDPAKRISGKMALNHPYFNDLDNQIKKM
Chain of Cyclin-dependent kinase 1/cyclin B1 (P14635 whole entry, further chain): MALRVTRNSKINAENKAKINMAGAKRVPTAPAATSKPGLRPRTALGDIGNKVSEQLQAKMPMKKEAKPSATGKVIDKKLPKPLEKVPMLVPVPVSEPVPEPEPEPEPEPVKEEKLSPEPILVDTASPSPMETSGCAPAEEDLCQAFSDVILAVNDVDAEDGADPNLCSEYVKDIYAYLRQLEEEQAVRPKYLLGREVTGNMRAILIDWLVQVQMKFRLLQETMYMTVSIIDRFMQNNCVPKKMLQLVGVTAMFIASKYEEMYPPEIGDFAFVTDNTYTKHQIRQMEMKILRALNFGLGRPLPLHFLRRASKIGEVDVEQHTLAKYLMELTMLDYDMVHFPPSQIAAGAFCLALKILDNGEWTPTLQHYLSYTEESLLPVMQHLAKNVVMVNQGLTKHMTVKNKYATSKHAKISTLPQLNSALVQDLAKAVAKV

## CN(CCc1c[nH]c2ccccc12)C(=O)c1ccc(-c2ccccc2)cc1
[1]
  IC50: > 500 µM
CDK9/cyclin T1
  IC50: > 1000 µM
[2]
  inhibition: inactive
[3]
  inhibition: inactive
[4]
  inhibition: inactive
[5]
  inhibition: inactive
[6]
  inhibition: inactive
[7]
  inhibition: inactive
A549 [8]
  Activity: 3%
NCI-H1299 [9]
  Activity: 10%
NCI-H358 [10]
  Activity: 7%
[11]
  Activity: 54%
[12]
  Activity: 21%
[13]
  Activity: 14%
[14]
  Activity: 31%
MiaPaCa [15]
  Activity: inactive
MiaPaCa [16]
  Activity: Active
MiaPaCa [17]
  Activity: Active
Tubulin (Homo sapiens) [18]
  inhibition: Dose-dependent effect
Tubulin (Homo sapiens) [19]
  Activity (milli optical density/minute): 6.2
Tubulin (Homo sapiens) [20]
  Activity (milli optical density/minute): 2.1
Tubulin (Homo sapiens) [21]
  Activity (milli optical density/minute): 0.4
[22]
  solubility: 125 µg/mL (≈ 353 µM)
CYP3A4
  inhibition at 10 µM: 50%
[23]
  AUC(0-t): 172 ng·h/mL
[24]
  Cmax: 190 ng/mL
[25]
  MTD at 120 h: 1000 mg/kg
[26]
  Activity: Active
A549 [27]
  Activity: Active
LS174T
  Activity: Active
NCI-H1299 [28]
  Activity: tde
NCI-H358 [29]
  Activity: Dose-dependent effect
NCI-H358 [30]
  Activity: tde

— ChEMBL document CHEMBL3351368, “Biphenyl-4-carboxylic acid [2-(1H-indol-3-yl)-ethyl]-methylamide (CA224), a nonplanar analogue of fascaplysin, inhibits Cdk4 and tubulin polymerization: evaluation of in vitro and in vivo anticancer activity” (J Med Chem, 2014)
